Measurements reported in ChEMBL document CHEMBL1156779, “Biotin derivatives carrying two chelating DOTA units. Synthesis, in vitro evaluation of biotinidases resistance, avidin binding, and radiolabeling tests” (J Med Chem, 2010).

Key:
[1] = Displacement of HABA from avidin
In short: (§1)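 HABA competition in cuvettes. HABA/avidin complex formed at final avidin 7.6 μM and […], then competitors added at various concentrations. Absorbance read at 500 nm. Triplicate runs. % inhibition computed from absorbance with competitor against absorbance without competitor, each corrected for the blank without HABA/Av complex.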

Serum = test: Stability in normal mouse serum after 2 hrs; type: ADME, cell-free
In short: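 Freshly collected normal mouse serum (50 μL) used as biotinidase source, mixed with sample and brought to 500 μL in 100 mM sodium acetate pH 5.5. Incubated at 37 °C for up to 2 h. Aliquots taken before and after incubation, diluted 10-fold in 0.08% TFA, then analysed by C18 RP-HPLC-ESI-MS (2-60% B over 20 min, 0.2 mL/min) for release of free biotin and recovery of parent.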

[2] = Displacement of HABA from avidin at 31 uM; in short: as §1
[3] = Binding affinity to avidin by thermal stability study
In short: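 Far-UV CD of avidin/ligand complexes. Thermal unfolding followed by the fall in dichroic signal at 225 nm over 25-95 °C. Settings: bandwidth 1 nm, response 0.5 s, data pitch 1 °C, slope 10 °C/min. Full spectrum (195-260 nm) recorded every 5 °C increment, each spectrum an average of three. Inflection point of the melting curve taken as the read-out.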

Structure (SMILES) | Activity [1] | Stability (Serum) | inhibition [2] | Stability [3]
O=C(O)CN1CCN(CC(=O)O)CCN(CC(=O)NCCCN(CCCNC(=O)CN2CCN(CC(=O)O)CCN(CC(=O)O)CCN(CC(=O)O)CC2)CC(=O)Nc2ccc(C(=O)NCCCCC(NC(=O)CCCC[C@@H]3SC[C@@H]4NC(=O)N[C@@H]43)C(=O)O)cc2)CCN(CC(=O)O)CC1 (stereo partly drawn) | Dose-dependent effect | Stable | 97% | > 95 °C
O=C(O)CCCC[C@@H]1SC[C@@H]2NC(=O)N[C@@H]21 | – | – | 100% | –
O=C(O)CN1CCN(CC(=O)O)CCN(CC(=O)NCCCN(CCCNC(=O)CN2CCN(CC(=O)O)CCN(CC(=O)O)CCN(CC(=O)O)CC2)CC(=O)NCCCCCCNCCCCC[C@@H]2SC[C@@H]3NC(=O)N[C@@H]32)CCN(CC(=O)O)CC1 | Dose-dependent effect | – | 66% | 90 °C
O=C(O)CN1CCN(CC(=O)O)CCN(CC(=O)NCCCCCCN(CCCCCCNC(=O)CN2CCN(CC(=O)O)CCN(CC(=O)O)CCN(CC(=O)O)CC2)CC(=O)NCCCCCCNCCCCC[C@@H]2SC[C@@H]3NC(=O)N[C@@H]32)CCN(CC(=O)O)CC1 | Dose-dependent effect | – | 64% | –
O=C(O)CN1CCN(CC(=O)O)CCN(CC(=O)NCCCN(CCCNC(=O)CN2CCN(CC(=O)O)CCN(CC(=O)O)CCN(CC(=O)O)CC2)CC(=O)NCCCCC(NC(=O)CCCC[C@@H]2SC[C@@H]3NC(=O)N[C@@H]32)C(=O)O)CCN(CC(=O)O)CC1 (stereo partly drawn) | Dose-dependent effect | – | 95% | > 95 °C
